Measured values published in ChEMBL document CHEMBL1121848, “Inactivation of trypsin-like proteases by depsipeptides of p-guanidinobenzoic acid” (J Med Chem, 1981).

What was measured:
[1] = Compound was evaluated for the reactivity in the inactivation of trypsin like enzyme
In short: (§1)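 Each enzyme (10^-6 to 10^-9 M final) was incubated at 25 °C with inhibitor dissolved in water (10^-3 to 10^-6 M final) in 50 mM Pipes, pH 7.0, with 200 mM NaCl. Loss of activity was treated as first-order to give k_app. Reactivity was k_app divided by inhibitor concentration.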

[2] = Second order rate constant was determined in the inactivation of HPK
In short: (§2)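 Trypsin or human plasma kallikrein (10^-6 to 10^-9 M final) was inactivated at 25 °C by ester in water (10^-3 to 10^-6 M final) in 50 mM Pipes, pH 7.0, with 200 mM NaCl. Activity decayed first-order. Individual constants k_2 (min⁻¹) and K_m (M) were resolved for each enzyme.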

[3] = target: Plasma kallikrein (Homo sapiens) (UniProt P03952); experiment: Compound was evaluated for the reactivity in the inactivation of trypsin like enzyme Human plasma Kallikrein
Sequence of Plasma kallikrein (Homo sapiens) (P03952 whole entry, looked up): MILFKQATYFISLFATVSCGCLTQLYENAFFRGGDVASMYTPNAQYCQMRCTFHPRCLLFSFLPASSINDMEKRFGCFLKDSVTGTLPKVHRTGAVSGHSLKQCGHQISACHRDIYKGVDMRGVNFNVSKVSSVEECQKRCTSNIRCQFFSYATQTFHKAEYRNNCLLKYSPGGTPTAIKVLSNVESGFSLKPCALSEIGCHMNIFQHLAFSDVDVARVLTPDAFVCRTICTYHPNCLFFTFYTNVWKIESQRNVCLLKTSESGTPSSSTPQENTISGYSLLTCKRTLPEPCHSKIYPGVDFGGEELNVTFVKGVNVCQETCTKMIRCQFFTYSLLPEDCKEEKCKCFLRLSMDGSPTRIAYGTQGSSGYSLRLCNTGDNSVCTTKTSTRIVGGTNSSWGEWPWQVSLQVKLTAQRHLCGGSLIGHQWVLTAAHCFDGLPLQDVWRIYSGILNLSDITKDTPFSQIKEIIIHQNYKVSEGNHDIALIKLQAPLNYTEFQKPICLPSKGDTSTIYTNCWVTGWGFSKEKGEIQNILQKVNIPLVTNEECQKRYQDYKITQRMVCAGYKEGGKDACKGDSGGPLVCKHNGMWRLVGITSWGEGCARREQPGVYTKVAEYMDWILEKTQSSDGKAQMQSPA

[4] = Second order rate constant was determined in the inactivation of trypsin; in short: as §2
[5] = system: Plasminogen; experiment: Compound was evaluated for the reactivity in the inactivation of trypsin like enzyme plasmin; in short: as §1
[6] = target: Urokinase-type plasminogen activator (Homo sapiens) (UniProt P00749); experiment: Compound was evaluated for the reactivity in the inactivation of trypsin like Urokinase-type plasminogen activator; in short: as §1
[7] = target: Acrosin (Sus scrofa) (UniProt P08001); experiment: Compound was evaluated for the reactivity in the inactivation of trypsin like boar acrosin
Sequence of Acrosin (Sus scrofa) (P08001 whole entry, looked up): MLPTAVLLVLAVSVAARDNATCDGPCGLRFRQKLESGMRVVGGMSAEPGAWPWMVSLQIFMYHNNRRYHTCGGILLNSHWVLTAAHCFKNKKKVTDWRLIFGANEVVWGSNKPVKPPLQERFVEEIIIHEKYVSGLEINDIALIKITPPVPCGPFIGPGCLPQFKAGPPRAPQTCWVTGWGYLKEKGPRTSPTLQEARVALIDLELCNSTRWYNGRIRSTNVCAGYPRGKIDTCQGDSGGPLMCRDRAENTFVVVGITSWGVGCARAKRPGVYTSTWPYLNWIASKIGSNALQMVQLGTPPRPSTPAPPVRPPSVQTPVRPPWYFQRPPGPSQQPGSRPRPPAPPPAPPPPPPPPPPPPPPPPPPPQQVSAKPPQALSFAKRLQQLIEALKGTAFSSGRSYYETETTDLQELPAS

Structure (SMILES) | Reactivity [1] | k2 [2] | Reactivity [3] | k2 [4] | Reactivity [5] | Reactivity [6] | Reactivity [7]
CC(=O)O.N=C(N)Nc1ccc(C(=O)OCC(=O)NCC(=O)NCC(N)=O)cc1 | 10200 | 0.344 min⁻¹ | 2000 | 0.832 min⁻¹ | – | – | –
CC(=O)O.C[C@H](NC(=O)COC(=O)c1ccc(NC(=N)N)cc1)C(=O)N[C@@H](Cc1ccccc1)C(N)=O | 13400 | 0.84 min⁻¹ | 1400 | 0.748 min⁻¹ | – | – | –
CC(=O)O.CCOC(=O)c1ccc(NC(=N)N)cc1 | 259 | – | 26 | 1.89 min⁻¹ | – | 11 | 200000
CC(=O)O.N=C(N)Nc1ccc(C(=O)OCC(=O)NC(Cc2ccccc2)C(N)=O)cc1 (centres undefined) | 46000 | 0.74 min⁻¹ | 8600 | 3.24 min⁻¹ | 753 | 21 | 207000
CC(=O)O.CC(C)C(NC(=O)COC(=O)c1ccc(NC(=N)N)cc1)C(N)=O (centres undefined) | 11200 | 0.87 min⁻¹ | 2000 | 0.74 min⁻¹ | 441 | 5 | 114000

The next lines start with the values.

Reactivity [1] | k2 [2] | Reactivity [3] | k2 [4] | Reactivity [5] | Reactivity [6] | Reactivity [7] | Structure (SMILES)
14200 | 0.1 min⁻¹ | 3000 | 3.7 min⁻¹ | 743 | 32 | – | CC(=O)O.CC(OC(=O)c1ccc(NC(=N)N)cc1)C(=O)NC(Cc1ccccc1)C(N)=O (centres undefined)
17000 | 1.25 min⁻¹ | 2800 | 0.523 min⁻¹ | 644 | 300 | 117000 | CC(=O)O.N=C(N)Nc1ccc(C(=O)OCC(N)=O)cc1
32000 | 0.83 min⁻¹ | 2600 | 1.27 min⁻¹ | – | – | – | CC(=O)O.N=C(N)Nc1ccc(C(=O)OCC(=O)N[C@@H](Cc2ccccc2)C(=O)N2CCC[C@H]2C(N)=O)cc1
